Reference: ChEMBL document CHEMBL1147063, “Diazonamide toxins reveal an unexpected function for ornithine delta-amino transferase in mitotic cell division” (2007)
Activity calls are given as the source filed them. No cut-off for these calls is given here.

Columns and labels:
[1] = target: T1, Ornithine aminotransferase, mitochondrial (Mus musculus) (UniProt P29758); experiment: Inhibition of ornithine delta-amino transferase activity in mouse liver mitochondria
T1 sequence (whole entry): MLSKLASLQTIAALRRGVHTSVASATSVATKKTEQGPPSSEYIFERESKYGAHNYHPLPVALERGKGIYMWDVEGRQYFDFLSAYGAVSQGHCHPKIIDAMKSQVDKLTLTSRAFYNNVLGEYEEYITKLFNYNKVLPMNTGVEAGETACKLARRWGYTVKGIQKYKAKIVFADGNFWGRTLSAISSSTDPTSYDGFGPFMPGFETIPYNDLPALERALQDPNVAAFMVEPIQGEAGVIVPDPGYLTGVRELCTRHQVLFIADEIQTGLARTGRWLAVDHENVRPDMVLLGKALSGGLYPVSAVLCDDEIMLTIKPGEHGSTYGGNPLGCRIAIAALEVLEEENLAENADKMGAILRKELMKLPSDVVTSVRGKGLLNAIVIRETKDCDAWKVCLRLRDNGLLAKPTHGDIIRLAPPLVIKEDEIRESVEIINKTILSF
Summary of the method: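 Crude OAT prepared from mouse liver. Enzyme added last with a compound dilution series; shaken at 37°C for 20 min. Δ¹-pyrroline-5-carboxylate detected by reaction with o-aminobenzaldehyde; absorbance read at 443.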

HeLa [2] = experiment: Antimitotic activity in human HeLa cells; type: functional, cell-based
[3] = Binding affinity to tubulin
[4] = target: T2, Ornithine aminotransferase, mitochondrial (Homo sapiens) (UniProt P04181); experiment: Binding affinity to ornithine delta-amino transferase in human HeLa cells by silver stained SDS/PAGE method; type: cell-based
T2 sequence (whole entry): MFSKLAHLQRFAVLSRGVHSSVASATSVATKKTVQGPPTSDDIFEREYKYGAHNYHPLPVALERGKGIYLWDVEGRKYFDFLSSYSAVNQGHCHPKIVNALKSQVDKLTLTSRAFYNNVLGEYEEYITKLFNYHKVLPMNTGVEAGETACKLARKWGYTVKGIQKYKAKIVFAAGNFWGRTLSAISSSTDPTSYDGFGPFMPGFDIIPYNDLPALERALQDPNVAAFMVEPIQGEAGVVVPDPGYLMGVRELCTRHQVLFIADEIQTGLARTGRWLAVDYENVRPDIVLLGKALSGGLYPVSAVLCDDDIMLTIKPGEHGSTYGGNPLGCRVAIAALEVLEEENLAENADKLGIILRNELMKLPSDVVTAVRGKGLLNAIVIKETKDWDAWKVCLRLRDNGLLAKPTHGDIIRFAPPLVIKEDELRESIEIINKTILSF
Summary of the method: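 HeLa nuclear extract, dialysed into buffer B (20 mM Hepes-KOH pH 7.5, 10 mM KCl, 1.5 mM MgCl₂, EDTA, EGTA, DTT, PMSF, plus 150 mM NaCl) with 0.1% Nonidet P-40. Extract fractionated on Hitrap Q anion exchange; fractions incubated overnight at 4°C with biotinylated probe precoupled to avidin agarose. Bound proteins resolved by silver-stained SDS/PAGE; specific ~50 kDa bands identified by mass spectrometry.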

Xenopus = experiment: Effect on RanGTP L43E mutant-stimulated microtubule aster formations in Xenopus egg extract
[5] = tested on: Ornithine aminotransferase, mitochondrial (Xenopus laevis); experiment: Binding affinity to ornithine delta-amino transferase in RanGTP L43E mutant pre-treated Xenopus egg extracts; details: egg extract
HeLa [6] = experiment: Cell cycle arrest in human HeLa cells assessed as phosphorylated histone H3 level at 30 nM after 24 hrs; type: functional, cell-based
Summary of the method: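 HeLa cells dosed with 30 nM compound for a time course. Cell extracts immunoblotted for phosphorylated histone H3 as mitotic marker, with actin as loading reference.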

HeLa [7] = experiment: Cell cycle arrest in human HeLa cells assessed as abnormal spindle structure formation at 30 nM after 24 hrs; type: functional, cell-based
Summary of the method: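 HeLa cells grown 24 h with or without 30 nM compound, then fixed in 4% formaldehyde. Stained with anti-α-tubulin monoclonal (1:1,000) and DAPI; spindle and nuclear morphology imaged by confocal microscopy. Abnormal mono-/multipolar spindles and multinucleate cells counted as a percentage of cells.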

U2OS = experiment: Cell cycle arrest in human U2OS cells assessed as abnormal spindle structure formation at 30 nM after 16 hrs; type: functional, cell-based
HeLa [8] = experiment: Cell cycle arrest in human HeLa cells by accumulation at 2N stage at 30 nM after 24 hrs; type: functional
Summary of the method: (§1)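 HeLa cells exposed to 30 nM compound for the indicated times. DNA content measured by FACS to score 2N versus tetraploid (4N) populations.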

HeLa [9] = experiment: Cell cycle arrest in human HeLa cells by accumulation at 4N stage at 30 nM after 24 hrs; type: functional; summary of the method: as §1

| Compound | Activity [1] | Activity [3] | Activity [4] | other results |
| --- | --- | --- | --- | --- |
| C#CC(N)CCC(=O)O (stereo unspecified) | Active | – | – | – |
| CC(CCCCNC(=O)CCCC[C@@H]1SC[C@@H]2NC(=O)N[C@@H]21)[C@H](O)C(=O)N[C@H]1Cc2ccc3c(c2)[C@]24C5=C(N=C(O5)[C@H](C(C)C)NC1=O)c1nc(Cl)c(o1)-c1c(Cl)[nH]c5cccc(c15)-c1cccc2c1O[C@@H]4O3 (stereo partly specified) | inactive | inactive | Active | Activity (HeLa [2]): Active; Activity (Xenopus): Active; Activity [5]: inactive |
| CC(C)[C@H](O)C(=O)N[C@H]1Cc2ccc3c(c2)[C@]24C5=C(N=C(O5)[C@H](C(C)C)NC1=O)c1nc(Cl)c(o1)-c1c(Cl)[nH]c5cccc(c15)-c1cccc2c1O[C@@H]4O3 | inactive | – | – | – |
| CC(CCCCNC(=O)CCCC[C@@H]1SC[C@@H]2NC(=O)N[C@@H]21)[C@H](O)C(=O)N[C@H]1Cc2ccc3c(c2)[C@]2(C4=C(c5nc(Cl)c(-c6c(Cl)[nH]c7ccccc67)o5)N=C(O4)[C@H](C(C)C)NC1=O)c1ccccc1O[C@@H]2O3 (stereo partly specified) | – | inactive | inactive | – |
| CC(C)[C@H](O)C(=O)N[C@H]1Cc2ccc3c(c2)[C@]24C5=C(N=C(O5)[C@H](C(C)C)NC1=O)c1nc(Cl)c(o1)-c1c(Cl)[nH]c5cccc(c15)-c1cccc2c1N[C@@H]4O3 | inactive | – | – | Activity (HeLa [6]): Active; Activity (HeLa [7]): Active; Activity (U2OS): Active |
| [H][C@]12Nc3c4cccc3[C@]13C1=C(N=C(O1)[C@H](C(C)C)NC(=O)[C@@H](NC(=O)[C@@H](O)C(C)C)Cc1ccc(c3c1)O2)c1nc(Cl)c(o1)-c1c(Cl)[nH]c2cccc-4c12 [DIAZONAMIDE A] | – | – | – | Activity (HeLa [8]): 6.9%; Activity (HeLa [9]): 85.69% |
